In brackets after ≈: the same amount, converted by molar mass.
How the values were obtained:
Assay type in all cases: functional
[1] = test system: Enterobacter cloacae; experiment: Antibacterial activity against Enterobacter cloacae by CLSI M100-S17 method
[2] = test system: Pseudomonas aeruginosa; experiment: Antibacterial activity against Pseudomonas aeruginosa assessed as resistant isolates by CLSI M100-S17 method
[3] = test system: Klebsiella oxytoca; experiment: Antibacterial activity against Klebsiella oxytoca by CLSI M100-S17 method
[4] = test system: Pseudomonas aeruginosa; experiment: Antibacterial activity against Pseudomonas aeruginosa assessed as intermediate isolates by CLSI M100-S17 method
[5] = test system: Stenotrophomonas maltophilia; experiment: Antibacterial activity against Stenotrophomonas maltophilia by CLSI M100-S17 method
[6] = test system: Proteus mirabilis; experiment: Antibacterial activity against Proteus mirabilis assessed as intermediate isolates by CLSI M100-S17 method
[7] = test system: Serratia marcescens; experiment: Antibacterial activity against Serratia marcescens by CLSI M100-S17 method
[8] = test system: Moraxella catarrhalis; experiment: Antibacterial activity against Moraxella catarrhalis by CLSI M100-S17 method
[9] = test system: Klebsiella pneumoniae; experiment: Antibacterial activity against Klebsiella pneumoniae assessed as susceptible isolates by CLSI M100-S17 method
[10] = test system: Klebsiella pneumoniae; experiment: Antibacterial activity against Klebsiella pneumoniae assessed as intermediate isolates by CLSI M100-S17 method
[11] = test system: Klebsiella oxytoca; experiment: Antibacterial activity against Klebsiella oxytoca assessed as susceptible isolates by CLSI M100-S17 method
[12] = test system: Proteus mirabilis; experiment: Antibacterial activity against Proteus mirabilis assessed as susceptible isolates by CLSI M100-S17 method
[13] = test system: Escherichia coli; experiment: Antibacterial activity against Escherichia coli assessed as intermediate isolates by CLSI M100-S17 method
[14] = test system: Serratia marcescens; experiment: Antibacterial activity against Serratia marcescens assessed as intermediate isolates by CLSI M100-S17 method
[15] = test system: Pseudomonas aeruginosa; experiment: Antibacterial activity against Pseudomonas aeruginosa assessed as susceptible isolates by CLSI M100-S17 method
[16] = test system: Serratia marcescens; experiment: Antibacterial activity against Serratia marcescens assessed as susceptible isolates by CLSI M100-S17 method
[17] = test system: Enterobacter cloacae; experiment: Antibacterial activity against Enterobacter cloacae assessed as intermediate isolates by CLSI M100-S17 method
[18] = test system: Klebsiella oxytoca; experiment: Antibacterial activity against Klebsiella oxytoca assessed as intermediate isolates by CLSI M100-S17 method
[19] = test system: Acinetobacter baumannii; experiment: Antibacterial activity against Acinetobacter baumannii assessed as intermediate isolates by CLSI M100-S17 method
[20] = test system: Escherichia coli; experiment: Antibacterial activity against Escherichia coli by CLSI M100-S17 method
[21] = test system: Enterobacter cloacae; experiment: Antibacterial activity against Enterobacter cloacae assessed as susceptible isolates by CLSI M100-S17 method
[22] = test system: Escherichia coli; experiment: Antibacterial activity against Escherichia coli assessed as susceptible isolates by CLSI M100-S17 method
[23] = test system: Proteus mirabilis; experiment: Antibacterial activity against Proteus mirabilis by CLSI M100-S17 method
[24] = test system: Acinetobacter baumannii; experiment: Antibacterial activity against Acinetobacter baumannii assessed as susceptible isolates by CLSI M100-S17 method
[25] = test system: Pseudomonas aeruginosa; experiment: Antibacterial activity against Pseudomonas aeruginosa by CLSI M100-S17 method
[26] = test system: Acinetobacter baumannii; experiment: Antibacterial activity against Acinetobacter baumannii assessed as resistant isolates by CLSI M100-S17 method
[27] = test system: Acinetobacter baumannii; experiment: Antibacterial activity against Acinetobacter baumannii by CLSI M100-S17 method
[28] = test system: Klebsiella pneumoniae; experiment: Antibacterial activity against Klebsiella pneumoniae by CLSI M100-S17 method
[29] = test system: Klebsiella oxytoca; experiment: Antibacterial activity against Klebsiella oxytoca assessed as susceptible isolates by CLSI M100-S17 method in presence of Tazobactam
How it was run: (§1)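 CLSI broth microdilution on clinical isolates, using frozen in-house-prepared panels of test and comparator agents. MICs were read after 20 to 24 h incubation at 35°C in ambient air. Susceptible/intermediate categories were assigned by CLSI M100-S17 guidelines.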

[30] = test system: Escherichia coli; experiment: Antibacterial activity against Escherichia coli assessed as susceptible isolates by CLSI M100-S17 method in presence of Tazobactam; how it was run: as §1
[31] = test system: Acinetobacter baumannii; experiment: Antibacterial activity against Acinetobacter baumannii by CLSI M100-S17 method in presence of Tazobactam; how it was run: as §1
[32] = test system: Moraxella catarrhalis; experiment: Antibacterial activity against Moraxella catarrhalis by CLSI M100-S17 method in presence of Tazobactam; how it was run: as §1
[33] = test system: Escherichia coli; experiment: Antibacterial activity against Escherichia coli assessed as intermediate isolates by CLSI M100-S17 method in presence of Tazobactam; how it was run: as §1
[34] = test system: Stenotrophomonas maltophilia; experiment: Antibacterial activity against Stenotrophomonas maltophilia by CLSI M100-S17 method in presence of Tazobactam; how it was run: as §1
[35] = test system: Pseudomonas aeruginosa; experiment: Antibacterial activity against Pseudomonas aeruginosa assessed as resistant isolates by CLSI M100-S17 method in presence of Tazobactam
How it was run: (§2)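 Clinical isolates were tested by CLSI broth microdilution in frozen, in-house-prepared 96-well panels of the test agent and comparator agents. MICs were read and classed as susceptible, intermediate or resistant using CLSI M100-S17 breakpoints. The value is the share of isolates in each category.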

[36] = test system: Serratia marcescens; experiment: Antibacterial activity against Serratia marcescens assessed as resistant isolates by CLSI M100-S17 method in presence of Tazobactam; how it was run: as §2
[37] = test system: Acinetobacter baumannii; experiment: Antibacterial activity against Acinetobacter baumannii assessed as intermediate isolates by CLSI M100-S17 method in presence of Tazobactam; how it was run: as §2
[38] = test system: Klebsiella oxytoca; experiment: Antibacterial activity against Klebsiella oxytoca by CLSI M100-S17 method in presence of Tazobactam; how it was run: as §1
[39] = test system: Proteus mirabilis; experiment: Antibacterial activity against Proteus mirabilis assessed as intermediate isolates by CLSI M100-S17 method in presence of Tazobactam; how it was run: as §2
[40] = test system: Enterobacter cloacae; experiment: Antibacterial activity against Enterobacter cloacae assessed as resistant isolates by CLSI M100-S17 method in presence of Tazobactam; how it was run: as §2
[41] = test system: Pseudomonas aeruginosa; experiment: Antibacterial activity against Pseudomonas aeruginosa by CLSI M100-S17 method in presence of Tazobactam; how it was run: as §1
[42] = test system: Serratia marcescens; experiment: Antibacterial activity against Serratia marcescens assessed as intermediate isolates by CLSI M100-S17 method in presence of Tazobactam; how it was run: as §1
[43] = test system: Escherichia coli; experiment: Antibacterial activity against Escherichia coli assessed as resistant isolates by CLSI M100-S17 method in presence of Tazobactam; how it was run: as §2
[44] = test system: Pseudomonas aeruginosa; experiment: Antibacterial activity against Pseudomonas aeruginosa assessed as intermediate isolates by CLSI M100-S17 method in presence of Tazobactam; how it was run: as §1
[45] = test system: Pseudomonas aeruginosa; experiment: Antibacterial activity against Pseudomonas aeruginosa assessed as susceptible isolates by CLSI M100-S17 method in presence of Tazobactam; how it was run: as §1
[46] = test system: Serratia marcescens; experiment: Antibacterial activity against Serratia marcescens by CLSI M100-S17 method in presence of Tazobactam; how it was run: as §1
[47] = test system: Escherichia coli; experiment: Antibacterial activity against Escherichia coli by CLSI M100-S17 method in presence of Tazobactam; how it was run: as §1
[48] = test system: Enterobacter cloacae; experiment: Antibacterial activity against Enterobacter cloacae by CLSI M100-S17 method in presence of Tazobactam; how it was run: as §1
[49] = test system: Klebsiella oxytoca; experiment: Antibacterial activity against Klebsiella oxytoca assessed as resistant isolates by CLSI M100-S17 method in presence of Tazobactam; how it was run: as §2
[50] = test system: Klebsiella oxytoca; experiment: Antibacterial activity against Klebsiella oxytoca assessed as intermediate isolates by CLSI M100-S17 method in presence of Tazobactam; how it was run: as §1
[51] = test system: Proteus mirabilis; experiment: Antibacterial activity against Proteus mirabilis by CLSI M100-S17 method in presence of Tazobactam; how it was run: as §1
[52] = test system: Acinetobacter baumannii; experiment: Antibacterial activity against Acinetobacter baumannii assessed as susceptible isolates by CLSI M100-S17 method in presence of Tazobactam; how it was run: as §1
[53] = test system: Klebsiella pneumoniae; experiment: Antibacterial activity against Klebsiella pneumoniae by CLSI M100-S17 method in presence of Tazobactam; how it was run: as §1
[54] = test system: Klebsiella pneumoniae; experiment: Antibacterial activity against Klebsiella pneumoniae assessed as susceptible isolates by CLSI M100-S17 method in presence of Tazobactam; how it was run: as §1
[55] = test system: Enterobacter cloacae; experiment: Antibacterial activity against Enterobacter cloacae assessed as susceptible isolates by CLSI M100-S17 method in presence of Tazobactam; how it was run: as §1
[56] = test system: Klebsiella pneumoniae; experiment: Antibacterial activity against Klebsiella pneumoniae assessed as intermediate isolates by CLSI M100-S17 method in presence of Tazobactam; how it was run: as §1
[57] = test system: Klebsiella pneumoniae; experiment: Antibacterial activity against Klebsiella pneumoniae assessed as resistant isolates by CLSI M100-S17 method in presence of Tazobactam; how it was run: as §2
[58] = test system: Serratia marcescens; experiment: Antibacterial activity against Serratia marcescens assessed as susceptible isolates by CLSI M100-S17 method in presence of Tazobactam; how it was run: as §1
[59] = test system: Proteus mirabilis; experiment: Antibacterial activity against Proteus mirabilis assessed as susceptible isolates by CLSI M100-S17 method in presence of Tazobactam; how it was run: as §1
[60] = test system: Enterobacter cloacae; experiment: Antibacterial activity against Enterobacter cloacae assessed as intermediate isolates by CLSI M100-S17 method in presence of Tazobactam; how it was run: as §1

C[C@@H](O)[C@H]1C(=O)N2C(C(=O)O)=C(S[C@@H]3CN[C@H](C(=O)N(C)C)C3)[C@H](C)[C@H]12 [MEROPENEM]
MIC50 [1]: ≤ 0.06 µg/mL
MIC90 [1]: ≤ 0.06 µg/mL
Activity [2]: 8.1%
MIC50 [3]: ≤ 0.06 µg/mL
MIC90 [3]: ≤ 0.06 µg/mL
Activity [4]: 4.1%
MIC50 [5]: > 64 µg/mL
MIC90 [5]: > 64 µg/mL
Activity [6]: 0%
MIC50 [7]: ≤ 0.06 µg/mL
MIC90 [7]: ≤ 0.06 µg/mL
MIC [8]: ≤ 0.06 µg/mL
MIC50 [8]: ≤ 0.06 µg/mL
MIC90 [8]: ≤ 0.06 µg/mL
Activity [9]: 100%
Activity [10]: 0%
Activity [11]: 100%
Activity [12]: 100%
Activity [13]: 0%
Activity [14]: 0%
Activity [15]: 87.8%
Activity [16]: 100%
Activity [17]: 0%
Activity [18]: 0%
Activity [19]: 0%
MIC50 [20]: ≤ 0.06 µg/mL
MIC90 [20]: ≤ 0.06 µg/mL
Activity [21]: 100%
Activity [22]: 100%
MIC50 [23]: ≤ 0.06 µg/mL
MIC90 [23]: ≤ 0.06 µg/mL
Activity [24]: 92%
MIC50 [25]: 0.5 µg/mL (≈ 1.3 µM)
MIC90 [25]: 8 µg/mL (≈ 20.9 µM)
Activity [26]: 8%
MIC50 [27]: 0.5 µg/mL (≈ 1.3 µM)
MIC90 [27]: 4 µg/mL (≈ 10.4 µM)
MIC50 [28]: ≤ 0.06 µg/mL
MIC90 [28]: ≤ 0.06 µg/mL

CCN1CCN(C(=O)N[C@@H](C(=O)N[C@@H]2C(=O)N3[C@@H]2SC(C)(C)[C@@H]3C(=O)O)c2ccccc2)C(=O)C1=O [PIPERACILLIN]
Activity [29]: 90%
Activity [30]: 97.6%
MIC50 [31]: 4 µg/mL
MIC90 [31]: > 512 µg/mL
MIC [32]: ≤ 1 µg/mL
MIC50 [32]: ≤ 1 µg/mL
MIC90 [32]: ≤ 1 µg/mL
Activity [33]: 1%
MIC50 [34]: > 512 µg/mL
MIC90 [34]: > 512 µg/mL
Activity [35]: 7.3%
Activity [36]: 0.9%
Activity [37]: 12%
MIC50 [38]: 2 µg/mL
MIC90 [38]: 16 µg/mL
Activity [39]: 0%
Activity [40]: 9%
MIC50 [41]: 4 µg/mL
MIC90 [41]: 64 µg/mL
Activity [42]: 4.7%
Activity [43]: 1.4%
Activity [44]: 0%
Activity [45]: 92.7%
MIC50 [46]: 2 µg/mL
MIC90 [46]: 8 µg/mL
MIC50 [47]: 2 µg/mL
MIC90 [47]: 4 µg/mL
MIC50 [48]: 2 µg/mL
MIC90 [48]: 64 µg/mL
Activity [49]: 9%
Activity [50]: 1%
MIC50 [51]: 2 µg/mL
MIC90 [51]: 64 µg/mL
Activity [52]: 76%
MIC50 [53]: 2 µg/mL
MIC90 [53]: 8 µg/mL
Activity [54]: 96.7%
Activity [55]: 82.6%
Activity [56]: 1.3%
Activity [57]: 2%
Activity [58]: 94.4%
Activity [59]: 100%
Activity [60]: 8.4%
